Measurements as given in ChEMBL document CHEMBL1154215, “Constituents of the leaves of Magnolia ovata” (2009).
Calls of active or inactive are those of the source. The calls are words filed in the database; no cut-off is given here.

What was measured:
Type in all cases: functional
[1] = tested on: Radical scavenging activity; experiment: Antioxidant activity assessed as DPPH radical scavenging activity
Summary of the method: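 DPPH (250 μM in MeOH) added to methanolic compound solutions, seven serial […] dilutions giving a final range of 100 to 1.6 μg mL⁻¹. Quercetin and Trolox served as positive controls. Triplicate assays. SC₅₀ is the concentration (μg mL⁻¹) scavenging 50% of DPPH radicals, reported as mean (%RSD).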

[2] = tested on: Pseudomonas aeruginosa; experiment: Antimicrobial activity against Pseudomonas aeruginosa ATCC 15442 by broth microdilution method
Summary of the method: (§1)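 Broth microdilution in 96-well plates; compounds tested from 10 to 1000 μg/mL. MIC is the lowest concentration giving complete inhibition of the strain. Positive controls were bacitracine (0.2 UI mL⁻¹) and ketoconazole (100.0 μg mL⁻¹). Negative control was DMSO–sterile water (5:95, v/v). Run in duplicate per microorganism and repeated three times.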

[3] = tested on: Staphylococcus epidermidis; experiment: Antimicrobial activity against Staphylococcus epidermidis ATCC 12228 by broth microdilution method; summary of the method: as §1
[4] = tested on: Candida tropicalis; experiment: Antimicrobial activity against Candida tropicalis ATCC 157 by broth microdilution method; summary of the method: as §1
[5] = tested on: Staphylococcus aureus; experiment: Antimicrobial activity against Staphylococcus aureus ATCC 14458 by broth microdilution method; summary of the method: as §1
[6] = tested on: Escherichia coli; experiment: Antimicrobial activity against Escherichia coli ATCC 10799 by broth microdilution method; summary of the method: as §1
[7] = tested on: Candida dubliniensis; experiment: Antimicrobial activity against Candida dubliniensis ATCC 778157 by broth microdilution method; summary of the method: as §1
[8] = tested on: Nakaseomyces glabratus; experiment: Antimicrobial activity against Candida glabrata ATCC 30070 by broth microdilution method; summary of the method: as §1

SMILES | SC50 [1] [µg/mL] | MIC [2] [µg/mL] | MIC [3] [µg/mL] | MIC [4] [µg/mL] | MIC [5] [µg/mL] | Activity [1] | MIC [6] [µg/mL] | MIC [7] [µg/mL] | MIC [8] [µg/mL]
Cc1c(C)c2c(c(C)c1O)CCC(C)(C(=O)O)O2 (stereo unspecified) | 2.2 |  |  |  |  |  |  |  | 
O=c1c(O)c(-c2ccc(O)c(O)c2)oc2cc(O)cc(O)c12 | 13 |  |  |  |  |  |  |  | 
C[C@H]([C@H](C)Cc1ccc2c(c1)OCO2)[C@H](O)c1ccc2c(c1)OCO2 (relative stereo) [MAGNOVATIN A] |  | > 100 | > 100 | > 100 | > 100 | inactive | > 100 | > 100 | > 100
C/C=C/c1cc(OC)c2c(c1)[C@@H](C)[C@H](c1ccc(OC)c(OC)c1)O2 [ACUMINATIN] |  | > 100 | > 100 | > 100 | > 100 | inactive | > 100 | > 100 | > 100
C/C=C/c1cc(OC)c2c(c1)[C@@H](C)[C@H](c1ccc(O)c(OC)c1)O2 [LICARINE A] | 56.1 | > 100 | > 100 | > 100 | > 100 |  | > 100 | > 100 | > 100
